Laboratory results as given in ChEMBL document CHEMBL1649165, “Activity profile in vitro of micafungin against Spanish clinical isolates of common and emerging species of yeasts and molds” (2009).
≈ marks a conversion by molar mass, not a printed value.

Assays:
Type in all cases: functional
Candida metapsilosis = assay: Antimicrobial activity against Candida metapsilosis by broth microdilution method; conditions: Lodderomyces metapsilosis
Summary of the method: (§1)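 Clinical isolates from human patients, tested by broth microdilution using the AFST-EUCAST reference procedure for fermentative yeasts. The MIC was read per that reference method.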

[1] = tested on: Cladophialophora bantiana; assay: Antimicrobial activity against Cladophialophora bantiana by broth microdilution method
Summary of the method: (§2)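 Clinical mould isolates, tested by broth microdilution using the AFST-EUCAST reference method for filamentous fungi. For echinocandins, the endpoint was the minimum effective concentration: the lowest drug concentration giving aberrant hyphal growth, read with an inverted microscope.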

Aspergillus niger = assay: Antimicrobial activity against Aspergillus niger by broth microdilution method; summary of the method: as §2
[2] = Antimicrobial activity against Rhizopus microsporus by broth microdilution method
Summary of the method: (§3)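 Filamentous fungus clinical isolates tested by the AFST-EUCAST reference broth microdilution method for moulds. For echinocandins, the endpoint was the minimum effective concentration: the lowest drug concentration giving aberrant hyphal growth, read with an inverted microscope.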

Lomentospora prolificans = assay: Antimicrobial activity against Scedosporium prolificans by broth microdilution method; summary of the method: as §3
Papiliotrema laurentii = assay: Antimicrobial activity against Cryptococcus laurentii by broth microdilution method
Summary of the method: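 Clinical isolates of nonfermentative yeasts, tested by broth microdilution following EUCAST recommendations. The only change from that method was a minor modification to improve growth.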

Paecilomyces variotii = assay: Antimicrobial activity against Paecilomyces variotii by broth microdilution method; summary of the method: as §3
Magnusiomyces capitatus = assay: Antimicrobial activity against Dipodascus capitatus by broth microdilution method
Aspergillus = assay: Antimicrobial activity against Aspergillus spp. by broth microdilution method; summary of the method: as §2
Trichosporon asahii = assay: Antimicrobial activity against Trichosporon asahii by broth microdilution method
Summary of the method: (§4)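 Nonfermentative yeast clinical isolates (Rhodotorula, Trichosporon) tested by broth microdilution. The EUCAST yeast recommendations were followed strictly, with one minor modification to improve growth. MIC was read as the endpoint.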

Trichosporon ovoides = assay: Antimicrobial activity against Trichosporon ovoides by broth microdilution method; summary of the method: as §4
Trichosporon = assay: Antimicrobial activity against Trichosporon spp. by broth microdilution method; summary of the method: as §4
Exophiala jeanselmei = assay: Antimicrobial activity against Exophiala jeanselmei by broth microdilution method
Rhizomucor = assay: Antimicrobial activity against Rhizomucor spp.by broth microdilution method; summary of the method: as §3
Saksenaea vasiformis = assay: Antimicrobial activity against Saksenaea vasiformis by broth microdilution method; summary of the method: as §3
Pichia kudriavzevii = assay: Antimicrobial activity against Candida krusei by broth microdilution method; summary of the method: as §1
Neurospora sitophila = assay: Antimicrobial activity against Chrysonilia sitophila by broth microdilution method; summary of the method: as §2
Trichosporon dermatis = assay: Antimicrobial activity against Trichosporon dermatis by broth microdilution method; conditions: Cutaneotrichosporon dermatis; summary of the method: as §4
Aspergillus sclerotiorum = assay: Antimicrobial activity against Aspergillus sclerotiorum by broth microdilution method; summary of the method: as §2
Aspergillus sydowii = assay: Antimicrobial activity against Aspergillus sydowii by broth microdilution method; summary of the method: as §2
[Candida] inconspicua = Antimicrobial activity against Candida inconspicua by broth microdilution method; conditions: Pichia inconspicua; summary of the method: as §1
Candida parapsilosis = assay: Antimicrobial activity against Candida parapsilosis by broth microdilution method; conditions: Lodderomyces parapsilosis; summary of the method: as §1
Yarrowia lipolytica = assay: Antimicrobial activity against Yarrowia lipolytica by broth microdilution method
Aspergillus fumigatus = assay: Antimicrobial activity against Aspergillus fumigatus by broth microdilution method; summary of the method: as §2
Beauveria bassiana = assay: Antimicrobial activity against Beauveria bassiana by broth microdilution method; summary of the method: as §2
Trichoderma = assay: Antimicrobial activity against Trichoderma spp. by broth microdilution method; summary of the method: as §3
[Candida] zeylanoides = Antimicrobial activity against Candida zeylanoides by broth microdilution method; conditions: Dujonia zeylanoides; summary of the method: as §1
Geotrichum candidum = assay: Antimicrobial activity against Galactomyces geotrichum by broth microdilution method
Lichtheimia corymbifera = assay: Antimicrobial activity against Mycocladus corymbiferus by broth microdilution method; summary of the method: as §3
Nakaseomyces glabratus = assay: Antimicrobial activity against Candida glabrata by broth microdilution method; summary of the method: as §1
Cladosporium = assay: Antimicrobial activity against Cladosporium spp. by broth microdilution method; summary of the method: as §2
Pichia norvegensis = assay: Antimicrobial activity against Candida norvegensis by broth microdilution method; summary of the method: as §1
Wickerhamomyces anomalus = assay: Antimicrobial activity against Candida pelliculosa by broth microdilution method; conditions: Hansenula anomala; summary of the method: as §1
Saccharomyces cerevisiae = assay: Antimicrobial activity against Saccharomyces cerevisiae by broth microdilution method
Paecilomyces lilacinus = assay: Antimicrobial activity against Paecilomyces lilacinus by broth microdilution method; conditions: Purpureocillium lilacinum; summary of the method: as §3
Candida albicans = assay: Antimicrobial activity against Candida albicans by broth microdilution method; summary of the method: as §1
[3] = Antimicrobial activity against Hormographiella aspergillata by broth microdilution method; conditions: Coprinopsis cinerea; summary of the method: as §3
Aspergillus versicolor = assay: Antimicrobial activity against Aspergillus versicolor by broth microdilution method; summary of the method: as §2
Debaryomyces hansenii = assay: Antimicrobial activity against Candida famata by broth microdilution method; summary of the method: as §1
Alternaria alternata = assay: Antimicrobial activity against Alternaria alternata by broth microdilution method; summary of the method: as §2
Trichosporon jirovecii = assay: Antimicrobial activity against Trichosporon jirovecii by broth microdilution method; conditions: Cutaneotrichosporon jirovecii; summary of the method: as §4

CCC(C)n1ncn(-c2ccc(N3CCN(c4ccc(OCC5COC(Cn6cncn6)(c6ccc(Cl)cc6Cl)O5)cc4)CC3)cc2)c1=O (configuration not stated) [ITRACONAZOLE]
MIC50 (Candida metapsilosis): 0.12 µg/mL (≈ 0.17 µM)
MIC90 (Candida metapsilosis): > 8 µg/mL
MIC50 [1]: 0.12 µg/mL (≈ 0.17 µM)
MIC90 [1]: > 8 µg/mL
MIC50 (Aspergillus niger): 1 µg/mL (≈ 1.42 µM)
MIC90 (Aspergillus niger): > 8 µg/mL
MIC50 [2]: > 8 µg/mL
MIC90 [2]: > 8 µg/mL
MIC50 (Lomentospora prolificans): > 8 µg/mL
MIC90 (Lomentospora prolificans): > 8 µg/mL
MIC50 (Papiliotrema laurentii): 0.5 µg/mL (≈ 0.709 µM)
MIC90 (Papiliotrema laurentii): > 8 µg/mL
MIC50 (Paecilomyces variotii): 0.06 µg/mL (≈ 0.085 µM)
MIC90 (Paecilomyces variotii): 0.25 µg/mL (≈ 0.354 µM)
MIC50 (Magnusiomyces capitatus): 0.25 µg/mL (≈ 0.354 µM)
MIC90 (Magnusiomyces capitatus): 0.5 µg/mL (≈ 0.709 µM)
MIC50 (Aspergillus): 0.5 µg/mL (≈ 0.709 µM)
MIC90 (Aspergillus): > 8 µg/mL
MIC50 (Trichosporon asahii): 0.5 µg/mL (≈ 0.709 µM)
MIC90 (Trichosporon asahii): > 8 µg/mL
MIC50 (Trichosporon ovoides): 0.5 µg/mL (≈ 0.709 µM)
MIC90 (Trichosporon ovoides): > 8 µg/mL
MIC50 (Trichosporon): 0.5 µg/mL (≈ 0.709 µM)
MIC90 (Trichosporon): > 8 µg/mL
MIC50 (Exophiala jeanselmei): 0.12 µg/mL (≈ 0.17 µM)
MIC90 (Exophiala jeanselmei): > 8 µg/mL
MIC50 (Rhizomucor): > 8 µg/mL
MIC90 (Rhizomucor): > 8 µg/mL
MIC50 (Saksenaea vasiformis): > 8 µg/mL
MIC90 (Saksenaea vasiformis): > 8 µg/mL
MIC50 (Pichia kudriavzevii): 0.25 µg/mL (≈ 0.354 µM)
MIC90 (Pichia kudriavzevii): 0.25 µg/mL (≈ 0.354 µM)
MIC50 (Neurospora sitophila): > 8 µg/mL
MIC90 (Neurospora sitophila): > 8 µg/mL
MIC50 (Trichosporon dermatis): 0.5 µg/mL (≈ 0.709 µM)
MIC90 (Trichosporon dermatis): > 8 µg/mL
MIC50 (Aspergillus sclerotiorum): 0.5 µg/mL (≈ 0.709 µM)
MIC90 (Aspergillus sclerotiorum): > 8 µg/mL
MIC50 (Aspergillus sydowii): 0.5 µg/mL (≈ 0.709 µM)
MIC90 (Aspergillus sydowii): > 8 µg/mL
MIC50 ([Candida] inconspicua): 0.12 µg/mL (≈ 0.17 µM)
MIC90 ([Candida] inconspicua): > 8 µg/mL
MIC50 (Candida parapsilosis): 0.02 µg/mL (≈ 0.0283 µM)
MIC90 (Candida parapsilosis): 0.03 µg/mL (≈ 0.0425 µM)
MIC50 (Yarrowia lipolytica): 0.5 µg/mL (≈ 0.709 µM)
MIC90 (Yarrowia lipolytica): > 8 µg/mL
MIC50 (Aspergillus fumigatus): 0.25 µg/mL (≈ 0.354 µM)
MIC90 (Aspergillus fumigatus): 0.5 µg/mL (≈ 0.709 µM)
MIC50 (Beauveria bassiana): > 8 µg/mL
MIC90 (Beauveria bassiana): > 8 µg/mL
MIC50 (Trichoderma): > 8 µg/mL
MIC90 (Trichoderma): > 8 µg/mL
MIC50 ([Candida] zeylanoides): 0.12 µg/mL (≈ 0.17 µM)
MIC90 ([Candida] zeylanoides): > 8 µg/mL
MIC50 (Geotrichum candidum): 0.5 µg/mL (≈ 0.709 µM)
MIC90 (Geotrichum candidum): 2 µg/mL (≈ 2.83 µM)
MIC50 (Lichtheimia corymbifera): 1 µg/mL (≈ 1.42 µM)
MIC90 (Lichtheimia corymbifera): > 8 µg/mL
MIC50 (Nakaseomyces glabratus): 0.25 µg/mL (≈ 0.354 µM)
MIC90 (Nakaseomyces glabratus): 1 µg/mL (≈ 1.42 µM)
MIC50 (Cladosporium): 0.12 µg/mL (≈ 0.17 µM)
MIC90 (Cladosporium): > 8 µg/mL
MIC50 (Pichia norvegensis): 0.12 µg/mL (≈ 0.17 µM)
MIC90 (Pichia norvegensis): > 8 µg/mL
MIC50 (Wickerhamomyces anomalus): 0.12 µg/mL (≈ 0.17 µM)
MIC90 (Wickerhamomyces anomalus): > 8 µg/mL
MIC50 (Saccharomyces cerevisiae): 0.5 µg/mL (≈ 0.709 µM)
MIC90 (Saccharomyces cerevisiae): 2 µg/mL (≈ 2.83 µM)
MIC50 (Paecilomyces lilacinus): > 8 µg/mL
MIC90 (Paecilomyces lilacinus): > 8 µg/mL
MIC50 (Candida albicans): 0.02 µg/mL (≈ 0.0283 µM)
MIC90 (Candida albicans): 0.03 µg/mL (≈ 0.0425 µM)
MIC50 [3]: > 8 µg/mL
MIC90 [3]: > 8 µg/mL
MIC50 (Aspergillus versicolor): 0.5 µg/mL (≈ 0.709 µM)
MIC90 (Aspergillus versicolor): 1 µg/mL (≈ 1.42 µM)
MIC50 (Debaryomyces hansenii): 0.12 µg/mL (≈ 0.17 µM)
MIC90 (Debaryomyces hansenii): > 8 µg/mL
MIC50 (Alternaria alternata): 0.5 µg/mL (≈ 0.709 µM)
MIC90 (Alternaria alternata): > 8 µg/mL
MIC50 (Trichosporon jirovecii): 0.5 µg/mL (≈ 0.709 µM)
MIC90 (Trichosporon jirovecii): > 8 µg/mL
